Active and inactive are the calls of the source. No cut-off for these calls is given here.
Legend:
Translocator protein [1] = biological target: T1, Translocator protein (Homo sapiens, UniProt P30536); assay: Binding affinity to wild-type human TSPO expressed in HEK293 cells assessed as inhibition of cell viability at 100 uM incubated for 48 hrs by CellTiter Blue assay relative to control; format: cell-based
In short: (§1)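 Stably transfected WT or A147T TSPO HEK293 cells, 8.75 x 10^3/well on poly-L-lysine (100 µg/mL) plates for 24 h, then 100 µM ligand for 48 h. CellTiter Blue (resazurin) added for 4 h at 37 °C; fluorescence 530 ex/590 em; normalised to vehicle-treated cells; three independent experiments; two-way ANOVA with Dunnett's test.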

[2] = system: Translocator protein (Homo sapiens), P30536 [UNDEFINED MUTATION]; assay: Binding affinity to human TSPO A147T mutant expressed in HEK293 cells assessed as inhibition of cell proliferation at 100 uM incubated for 48 hrs by Brdu incorporation-based ELISA relative to control
Chain of Translocator protein (Homo sapiens), P30536 [UNDEFINED MUTATION] (P30536 whole entry, looked up, stated change not applied): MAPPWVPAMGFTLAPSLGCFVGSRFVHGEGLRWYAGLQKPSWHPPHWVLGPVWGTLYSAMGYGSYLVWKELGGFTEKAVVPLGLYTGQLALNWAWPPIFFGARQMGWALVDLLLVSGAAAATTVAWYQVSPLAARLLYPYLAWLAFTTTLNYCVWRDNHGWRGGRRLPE
In short: (§2)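 Stably transfected WT or A147T TSPO HEK293 cells, 8.75 x 10^3/well on poly-L-lysine-coated plates for 24 h, then 100 µM ligand for 48 h. BrdU added 4 h at 37 °C, BrdU incorporation ELISA stopped with 1 M sulfuric acid, absorbance 450 nm; normalised to vehicle-treated controls; n ≥ 3; two-way ANOVA with Dunnett's test.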

Translocator protein [3] = biological target: T1, Translocator protein; assay: Displacement of [3H]PK11195 from wild-type human TSPO expressed in HEK293 cell membranes after 90 mins by scintillation counting method
[4] = system: Translocator protein (Homo sapiens), P30536 [UNDEFINED MUTATION]; assay: Binding affinity to human TSPO A147T mutant expressed in HEK293 cells assessed as inhibition of cell viability at 100 uM incubated for 48 hrs by CellTiter Blue assay relative to control; format: cell-based; in short: as §1
Translocator protein [5] = biological target: T1, Translocator protein; assay: Binding affinity to wild-type human TSPO expressed in HEK293 cells assessed as inhibition of cell proliferation at 100 uM incubated for 48 hrs by Brdu incorporation-based ELISA relative to control; in short: as §2
Homo sapiens [6] = organism: Homo sapiens; assay: Selectivity ratio of ki for human TSPO A147T mutant expressed in HEK293 cell membranes to ki for human TSPO expressed in HEK293 cell membranes; format: cell-based
In short: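 Membranes from stably transfected HEK293 cells (PBS/0.04% EDTA detachment, homogenised in Tris-HCl, washed by 48000 g spins), 20 µg protein/well for WT or 10 µg/well for A147T, incubated with 10 nM [3H]PK 11195 and competitor at log-spaced 3.1 nM–10 µM, 90 min, 4 °C.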

Translocator protein [7] = biological target: T1, Translocator protein; assay: Displacement of [3H]PK11195 from wild-type human TSPO expressed in HEK293 cells after 90 mins by scintillation counting method; format: cell-based
[8] = biological target: Translocator protein (Rattus norvegicus) (UniProt P16257); assay: Binding affinity to TSPO in rat C6 glioma cells assessed as steroidogenic activity by measuring increase in pregnenolone level after 2 hrs by ELISA; format: cell-based
Chain of Translocator protein (Rattus norvegicus) (P16257 whole entry, looked up): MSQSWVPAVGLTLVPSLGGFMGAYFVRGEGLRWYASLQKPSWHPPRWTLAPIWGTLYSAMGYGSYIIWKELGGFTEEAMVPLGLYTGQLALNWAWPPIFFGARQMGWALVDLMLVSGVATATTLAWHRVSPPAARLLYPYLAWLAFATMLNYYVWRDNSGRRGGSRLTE
In short: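 C6 glioma cells plated at 1 x 10^5/well, after 24 h washed twice with ELISA buffer (HEPES-NaOH pH 7.4, 0.1% BSA, glucose, salts), then ligand 100 µM for 2 h in buffer containing trilostane 25 µM and SU10603 10 µM; vehicle 0.1% DMSO. Buffer collected, spun 1500 g, pregnenolone quantified by ELISA; n ≥ 3; one-way ANOVA with Dunnett's test.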

Homo sapiens [9] = organism: Homo sapiens; assay: Selectivity ratio of ki for human TSPO A147T mutant expressed in HEK293 cells to ki for human TSPO expressed in HEK293 cells; format: cell-based
Translocator protein [10] = biological target: T1, Translocator protein; assay: Displacement of [3H]PK11195 from human TSPO A147T mutant expressed in HEK293 cells after 90 mins by scintillation counting method; format: cell-based
Translocator protein [11] = biological target: T1, Translocator protein; assay: Potency index, ratio of PK11195 Ki to compound Ki for wild-type human TSPO expressed in HEK293 cell membranes; format: cell-based
[12] = system: Translocator protein (Homo sapiens), P30536 [UNDEFINED MUTATION]; assay: Potency index, ratio of PK11195 Ki to compound Ki for human TSPO A147T mutant expressed in HEK293 cell membranes; format: cell-based
[13] = system: Translocator protein (Homo sapiens), P30536 [UNDEFINED MUTATION]; assay: Positive allosteric modulation of human TSPO A147T mutant expressed in HEK293 cells assessed as potentiation of PK11195-induced reduction in cell proliferation at 100 uM after 48 hrs by Brdu incorporation-based ELISA
In short: (§3)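 WT or A147T TSPO HEK293 cells (8.75 x 10^3/well, poly-L-lysine plates, 24 h) co-treated with 100 µM PK 11195 plus 100 µM ligand for 48 h; proliferation by BrdU ELISA (4 h BrdU labelling, 450 nm read); compared with PK 11195 alone; n ≥ 3; two-way ANOVA with Dunnett's test.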

Translocator protein [14] = biological target: T1, Translocator protein; assay: Positive allosteric modulation of wild-type human TSPO expressed in HEK293 cells assessed as potentiation of PK11195-induced reduction in cell proliferation at 100 uM after 48 hrs by Brdu incorporation-based ELISA; in short: as §3

T1 sequence (P30536 whole entry): as the sequence (P30536 whole entry, looked up, stated change not applied) above

CCN(Cc1cccc(OC)c1)C(=O)Cn1c2ccccc2c2cc(-c3ccccc3)ccc21
inhibition (Translocator protein [1]): inactive
inhibition [2]: Active
Ki (Translocator protein [3]): 385 nM
inhibition [4]: inactive
inhibition (Translocator protein [5]): inactive
Ratio Ki (Homo sapiens [6]): 1.1

CCN(Cc1ccc(C(F)(F)F)cc1)C(=O)Cn1c2ccccc2c2ccccc21
Ki (Translocator protein [3]): > 10000 nM

CN(C)C(=O)Cn1c2ccccc2c2ccccc21
Ki (Translocator protein [3]): > 10000 nM

CCN(Cc1cccc(OC)c1)C(=O)Cn1c2ccccc2c2cc(-c3ccc(OC)cc3)ccc21
Ki (Translocator protein [3]): 447 nM
Ratio Ki (Homo sapiens [6]): 0.8

CCN(Cc1ccncc1)C(=O)Cn1c2ccccc2c2ccccc21
Ki (Translocator protein [3]): > 10000 nM

CCN(Cc1cccc(OC)c1)C(=O)Cn1c2ccccc2c2ccccc21
Ki (Translocator protein [7]): 217 nM
Activity [8]: inactive
inhibition (Translocator protein [1]): inactive
inhibition [2]: inactive
Ki (Translocator protein [3]): 96.1 nM
inhibition [4]: inactive
Ratio Ki (Homo sapiens [9]): 1.2
inhibition (Translocator protein [5]): inactive
Ki (Translocator protein [10]): 277 nM
Ratio Ki (Homo sapiens [6]): 1

CCN(Cc1ccccc1F)C(=O)Cn1c2ccccc2c2ccccc21
Ki (Translocator protein [3]): 184 nM
Ratio Ki (Homo sapiens [6]): 17

COc1cccc(CN(C)C(=O)Cn2c3ccccc3c3cc(-c4cccc(Cl)c4)ccc32)c1
Ki (Translocator protein [3]): 201 nM
Ratio Ki (Homo sapiens [6]): 3.2

COc1cccc(CN(C)C(=O)Cn2c3ccccc3c3cc(Br)ccc32)c1
Ki (Translocator protein [3]): > 10000 nM

COc1cccc(CN(C)C(=O)Cn2c3ccccc3c3cc(-c4ccc(Cl)cc4)ccc32)c1
Ki (Translocator protein [3]): 3550 nM
Ratio Ki (Homo sapiens [6]): 0.5

CCN(CC)C(=O)Cn1c2ccccc2c2ccccc21
Ratio Ki (Homo sapiens [6]): 5.9

CCN(Cc1ccc(OC)cc1)C(=O)Cn1c2ccccc2c2ccccc21
Ki (Translocator protein [3]): 4740 nM
Ratio Ki (Homo sapiens [6]): > 2.1

CCN(Cc1ccc(F)cc1)C(=O)Cn1c2ccccc2c2ccccc21
Ki (Translocator protein [3]): 694 nM
Ratio Ki (Homo sapiens [6]): > 14.4

CCN(Cc1cccnc1)C(=O)Cn1c2ccccc2c2ccccc21
Ki (Translocator protein [3]): > 10000 nM

CCN(Cc1ccccc1)C(=O)Cn1c2ccccc2c2ccccc21
inhibition (Translocator protein [1]): inactive
inhibition [2]: inactive
Ki (Translocator protein [3]): 70 nM
inhibition [4]: inactive
inhibition (Translocator protein [5]): inactive
Ratio Ki (Homo sapiens [6]): 4.5

CCN(Cc1ccc(NC(C)=O)cc1)C(=O)Cn1c2ccccc2c2ccccc21
Ki (Translocator protein [3]): > 10000 nM

CCN(Cc1ccccc1NC(C)=O)C(=O)Cn1c2ccccc2c2ccccc21
Ki (Translocator protein [3]): 243 nM
Ratio Ki (Homo sapiens [6]): > 41.2

CCN(Cc1cccc(NC(C)=O)c1)C(=O)Cn1c2ccccc2c2ccccc21
Ki (Translocator protein [3]): > 10000 nM

CCN(Cc1ccccc1OC)C(=O)Cn1c2ccccc2c2ccccc21
Ki (Translocator protein [3]): 1530 nM
Ratio Ki (Homo sapiens [6]): 1

COc1ccc(-c2ccc3c(c2)c2ccccc2n3CC(=O)N(C)Cc2cccc(OC)c2)cc1
Ki (Translocator protein [7]): 3.2 nM
Activity [8]: inactive
inhibition (Translocator protein [1]): inactive
Ratio Ki (Translocator protein [11]): 3.4
inhibition [2]: inactive
Ki (Translocator protein [3]): 6.6 nM
inhibition [4]: inactive
Ratio Ki (Homo sapiens [9]): 7.3
inhibition (Translocator protein [5]): inactive
Ki (Translocator protein [10]): 23.2 nM
Ratio Ki [12]: 1.1
Ratio Ki (Homo sapiens [6]): 3.8

CCN(Cc1ccccn1)C(=O)Cn1c2ccccc2c2ccccc21
Ki (Translocator protein [3]): > 10000 nM

O=C(Cn1c2ccccc2c2ccccc21)NCc1ccccc1
Ki (Translocator protein [3]): > 10000 nM

CCN(Cc1cccc(OC)c1)C(=O)Cn1c2ccccc2c2cc(Br)ccc21
inhibition (Translocator protein [1]): inactive
inhibition [2]: inactive
Ki (Translocator protein [3]): 469 nM
inhibition [4]: inactive
inhibition (Translocator protein [5]): inactive
Ratio Ki (Homo sapiens [6]): 1

CN(Cc1ccccc1)C(=O)Cn1c2ccccc2c2ccccc21
inhibition (Translocator protein [1]): inactive
inhibition [2]: inactive
Ki (Translocator protein [3]): 53 nM
inhibition [4]: inactive
inhibition (Translocator protein [5]): inactive
Ratio Ki (Homo sapiens [6]): 2.5

CCN(Cc1cccc(C(F)(F)F)c1)C(=O)Cn1c2ccccc2c2ccccc21
Ki (Translocator protein [3]): > 10000 nM

COc1cccc(CN(C)C(=O)Cn2c3ccccc3c3cc(-c4ccccc4)ccc32)c1
Activity [13]: Active
Activity (Translocator protein [14]): Active
inhibition (Translocator protein [1]): inactive
inhibition [2]: inactive
Ki (Translocator protein [3]): 231 nM
inhibition [4]: inactive
inhibition (Translocator protein [5]): inactive
Ratio Ki (Homo sapiens [6]): 0.9

CC[C@@H](C)N(C)C(=O)c1cc2ccccc2c(-c2ccccc2Cl)n1
Activity [8]: Active
inhibition (Translocator protein [1]): 65%
inhibition [2]: 81%
inhibition [4]: 68%
inhibition (Translocator protein [5]): 83%

CCN(Cc1cccc(F)c1)C(=O)Cn1c2ccccc2c2ccccc21
Ki (Translocator protein [3]): 563 nM
Ratio Ki (Homo sapiens [6]): > 17.8

COc1cccc(CN(C)C(=O)Cn2c3ccccc3c3cc(-c4ccccc4Cl)ccc32)c1
inhibition (Translocator protein [1]): inactive
Ki (Translocator protein [3]): 231 nM
inhibition [4]: inactive
Ratio Ki (Homo sapiens [6]): 0.9

CCN(Cc1ccccc1C(F)(F)F)C(=O)Cn1c2ccccc2c2ccccc21
Ki (Translocator protein [3]): > 10000 nM
